Sampled rows, rich in hits. Any-hit rate of the full collection: about 12%.
ABCG2 block: human ABCG2 inhibition, ABCB1 as counter-screen. inhibition, % at 6.6 µM. IgMXP3 cells, JC-1 efflux, flow cytometry. 190,000 tested, 0.1% active. Q9UNQ0;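 active = inhibition above 80%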
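material = IgMXP3 (ABCG2) plus far-red-tagged CCRF-Adr (ABCB1) cells | amount = 3 million cells/mL, equal mix of both lines | also added = JC-1 transporter substrate | dosing = one concentration, 6.6 µM final | schedule = 10 min at 25 °C | measured by = flow cytometric JC-1 green MFI at 530 nm | read-out basis = percent efflux inhibition, scaled nicardipine 100% to DMSO 0%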
WT yeast gro inh: growth inhibition of WT yeast, mitochondrial fusion screen | mitochondrial fusion phenotypic screen, WT strain | inhibition, % at 10 µM | 190,000 tested, 2.1% active | AID 1362; in the data active = inhibition above about 58%; tested in S. cerevisiae
ABCB1 block: inhibitors of human ABCB1 transporter, ABCG2 counter-screen; P08183; CCRF-Adr cells, JC-1 efflux, flow cytometry; 190,000 tested, 0.067% active; inhibition, % at 6.6 µM; in the data active = inhibition above about 40%;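 note: higher value means more JC-1 retained so stronger ABCB1 efflux block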
Target sequence (P08183 whole entry, looked up): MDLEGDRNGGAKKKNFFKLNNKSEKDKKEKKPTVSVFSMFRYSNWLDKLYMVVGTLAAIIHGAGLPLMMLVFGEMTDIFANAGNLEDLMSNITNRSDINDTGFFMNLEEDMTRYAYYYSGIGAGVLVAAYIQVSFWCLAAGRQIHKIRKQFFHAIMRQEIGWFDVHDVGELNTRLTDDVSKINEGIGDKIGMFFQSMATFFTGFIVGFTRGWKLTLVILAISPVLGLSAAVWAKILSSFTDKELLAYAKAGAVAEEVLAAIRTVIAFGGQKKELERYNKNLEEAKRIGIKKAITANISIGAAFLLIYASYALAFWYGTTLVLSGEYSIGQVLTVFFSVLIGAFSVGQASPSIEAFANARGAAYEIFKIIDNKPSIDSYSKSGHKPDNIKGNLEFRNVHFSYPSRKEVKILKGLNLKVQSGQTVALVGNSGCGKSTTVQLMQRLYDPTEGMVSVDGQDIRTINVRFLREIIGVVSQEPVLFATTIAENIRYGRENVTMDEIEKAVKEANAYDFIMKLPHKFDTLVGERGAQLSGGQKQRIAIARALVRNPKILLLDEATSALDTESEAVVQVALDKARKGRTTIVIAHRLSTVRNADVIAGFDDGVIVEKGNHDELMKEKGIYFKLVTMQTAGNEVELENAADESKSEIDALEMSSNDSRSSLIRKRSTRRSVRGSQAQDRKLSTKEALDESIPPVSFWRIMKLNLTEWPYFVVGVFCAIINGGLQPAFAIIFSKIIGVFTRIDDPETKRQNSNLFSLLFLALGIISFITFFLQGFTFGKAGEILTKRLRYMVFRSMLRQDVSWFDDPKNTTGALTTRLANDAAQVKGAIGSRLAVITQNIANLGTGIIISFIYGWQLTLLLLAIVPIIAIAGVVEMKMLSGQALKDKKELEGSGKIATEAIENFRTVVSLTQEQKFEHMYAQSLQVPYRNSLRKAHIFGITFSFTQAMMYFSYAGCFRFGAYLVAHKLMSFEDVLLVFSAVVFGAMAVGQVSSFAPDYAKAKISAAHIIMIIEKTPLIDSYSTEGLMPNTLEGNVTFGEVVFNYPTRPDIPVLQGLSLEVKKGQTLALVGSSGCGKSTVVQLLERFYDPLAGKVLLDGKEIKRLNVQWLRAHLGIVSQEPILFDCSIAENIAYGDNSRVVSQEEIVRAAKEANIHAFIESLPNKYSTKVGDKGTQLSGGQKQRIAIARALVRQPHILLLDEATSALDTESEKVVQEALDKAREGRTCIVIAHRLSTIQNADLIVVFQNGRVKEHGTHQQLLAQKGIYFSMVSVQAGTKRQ
RAM network inh: inhibitors of the yeast RAM network; S. cerevisiae dse1pr::URA3 reporter, 5-FOA growth OD615, 2 d; analog-sensitive cbk1-as2 kinase mutant strain; inhibition, % at 50 µM; 190,000 tested, 1.8% active; AID 868;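 active = inhibition above a set limit, 3 SD over mean compound inhibition, cut at about 8.4% in these data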;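 note: inhibition rescues growth on 5-FOA so higher OD means more RAM inhibition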
L major viab: inhibitors of Leishmania major promastigote growth. inhibition, % at 10 µM. AID 1063. Leishmania major promastigotes, resazurin fluorescence viability. 200,000 tested, 9% active; in the data active = inhibition above about 50%;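 note: promastigotes grown with compound for 44 hours at 28 °C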
RAM efflux-def: restores 5-FOA growth of efflux-deficient yeast | S. cerevisiae efflux-deficient reporter strain, 5-FOA growth OD615, 2 days | max inhibition, % | shares compounds with RAM network inh | 1,200 tested, under 10 active; call rule not given here
A number is an active result; – = inactive; · = no result shown.

SMILES	ABCG2 block	WT yeast gro inh	ABCB1 block	RAM network inh	L major viab	RAM efflux-def
CCCCOc1ccc(CNn2c(C)nc3ccccc3c2=O)cc1	–	–	–	15	–	–
COc1cc(/C=N/NC(=O)c2ccc(F)cc2)ccc1OC(=O)c1ccco1	–	–	–	–	–	·
CCOC(=O)C1=C(C)NC(=S)N(C=O)C1c1ccccc1 (stereo not drawn)	–	–	–	–	–	·
CSc1ccccc1C(=O)OCC(=O)NC1CCS(=O)(=O)C1 (stereo not drawn)	–	–	–	–	–	·
Cc1ccc(NC(=O)CNC(=O)c2cccs2)cc1S(=O)(=O)Nc1ccc(Cl)cc1	–	–	–	12	57	–
CCCCc1ccc(-c2csc(/C(C#N)=C\c3ccco3)n2)cc1	–	–	–	15	–	–
CCOC(=O)C1CCCN(Cc2cc(OC)c(O)c(OC)c2)C1 (stereo not drawn)	–	–	–	–	–	·
Cc1ccc(C(=O)C(OC(=O)COc2ccccc2C)c2ccccc2)cc1 (stereo not drawn)	–	–	–	14.5	–	–
COC(=O)CCNC(=O)Cn1cnc2sc3c(c2c1=O)CCCC3	–	–	–	–	–	·
O=C(Nc1ccc(Cl)c([N+](=O)[O-])c1)C(Sc1ccccc1)c1ccccc1 (stereo not drawn)	–	80	–	15	–	–
CC1CCCN(C(=O)C(C)Sc2nc(-c3ccccc3)cc(C(F)(F)F)n2)C1 (stereo not drawn)	·	–	·	14	–	–
CN1/C(=C\C(=S)NC(=O)c2ccc([N+](=O)[O-])cc2)C(C)(C)c2ccccc21	–	–	–	–	–	·
Cc1cc(NC(=O)CSc2nc3ccsc3c(=O)n2Cc2ccccn2)n[nH]1	–	–	–	20	–	–
CCOC(=O)C1CCN(S(=O)(=O)C(F)(F)c2nc3ccccc3s2)CC1	–	–	–	–	–	–
COc1cc(NS(=O)(=O)c2ccc(NC(=S)NC(=O)/C=C/c3ccco3)cc2)ncn1	–	–	–	13	–	–
CCOC(=O)C1CCN(Cc2cc(C(C)(C)C)c(O)c(C(C)(C)C)c2)CC1	–	–	–	–	–	·
CN1/C(=C\C=C2/C(=O)Oc3ccccc3C2=O)C(C)(C)c2ccccc21	–	–	–	21.2	–	–
Cc1cc(Oc2ccc(Cl)cc2)nc(-c2ccccc2O)n1	–	–	–	14	–	–
OC(c1ccccn1)(c1ccccn1)c1ccccn1	–	–	–	–	–	·
O=S(=O)(c1ccc2c(c1)OCCO2)N1CCN(c2nc(-c3cccnc3)nc3ccccc23)CC1	–	–	–	–	–	·
COc1cccc(/C=C/C(=O)OCC(=O)Nc2cc(C(F)(F)F)ccc2Cl)c1	–	–	–	12	–	–
Cc1noc(C)c1COc1ccc(C(=O)Nc2ccccc2)cc1	–	–	–	–	–	·
N#C/C(=C\c1ccc(-c2ccc(C(=O)O)cc2)o1)C(=O)NCC1CCCO1 (stereo not drawn)	–	–	–	–	–	·
COCCN1C(=O)/C(=C/c2ccc(N3CCCC3)cc2C)SC1=S	91	–	67	16	–	–
O=c1c2ccccc2nc(/C=C/c2ccccc2)n1CCc1ccccc1	–	–	–	–	–	·
SMILES	ABCG2 block	WT yeast gro inh	ABCB1 block	RAM network inh	L major viab	RAM efflux-def
c1ccc2cc(Sc3ncnc4c3oc3ccccc34)ccc2c1	–	–	–	13.3	–	–
O=C(NN1CCOCC1)c1ccc(S(=O)(=O)N2CCCCC2)cc1	–	–	–	–	–	·
CNCC(C)COc1ccccc1OCc1ccccc1 (stereo not drawn)	–	–	–	20	99	–
O=C(O)c1cccnc1Sc1ccc(Cl)cc1	–	–	–	–	–	·
CCOC(=O)c1c(C)sc2c1N(C(C)=O)c1cc(Cl)ccc1S2	–	–	–	–	–	·
O=C(NCC1CCCO1)C(c1cccs1)N(C(=O)c1ccc(CN2CCOCC2)o1)c1ccc(Cl)cc1 (stereo not drawn)	–	–	–	–	–	·
COCCSc1ccccc1C(=O)Nc1ccc2c(c1)OCO2	–	–	–	–	–	·
C=CCN1C(=O)/C(=C/c2ccc(OC(C)=O)c(OCC)c2[N+](=O)[O-])SC1=S	–	97	–	12	91	–
CCOC(=O)c1c(NC(=O)CSc2nncs2)sc(C)c1-c1ccccc1	–	–	–	13.0	75.5	–
Cc1ccc(N=c2oc3cc(O)ccc3cc2C(N)=O)cc1	–	–	–	27	–	–

Screening results deposited in PubChem by several laboratories.
